From ChEMBL document CHEMBL3124871, “Synthesis and pharmacological characterization of 1-benzyl-4-aminoindole-based thyroid hormone receptor β agonists” (Bioorg Med Chem, 2014)
Each block holds one molecule with its values, some of them ahead of it.

Key:
[1] = system: CV-1; experiment: Selectivity ratio of EC50 for human recombinant transfected in CV-1 cells to EC50 for human recombinant TRbeta1 transfected in CV-1 cells; assay type: cell-based
Outline: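 CV-1 monkey kidney cells grown in DMEM with 10% FBS for 24 h at 37 °C and 5% CO2. Transfected (FuGENE) with hTRα1 or hTRβ1 plus a SEAP reporter for 24 h, then exposed to T3 or test compound for 8-10 h. SEAP was read as A405 of p-nitrophenol (pH 9.8, 30 min, RT). EC50 was set against T3 max = 100%; mean of four experiments; α/β ratio of EC50s.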

[2] = system: HepG2; experiment: Selectivity ratio of EC50 for human recombinant transfected in human HepG2 cells to EC50 for human recombinant TRbeta1 transfected in human HepG2; assay type: cell-based
[3] = molecular target: T1, Thyroid hormone receptor beta (Homo sapiens, UniProt P10828); experiment: Displacement of [125I]-Triiodothyronine from human recombinant TRbeta1 ligand binding domain after 2 to 3 hrs by beta counting
T1 sequence (P10828 whole entry): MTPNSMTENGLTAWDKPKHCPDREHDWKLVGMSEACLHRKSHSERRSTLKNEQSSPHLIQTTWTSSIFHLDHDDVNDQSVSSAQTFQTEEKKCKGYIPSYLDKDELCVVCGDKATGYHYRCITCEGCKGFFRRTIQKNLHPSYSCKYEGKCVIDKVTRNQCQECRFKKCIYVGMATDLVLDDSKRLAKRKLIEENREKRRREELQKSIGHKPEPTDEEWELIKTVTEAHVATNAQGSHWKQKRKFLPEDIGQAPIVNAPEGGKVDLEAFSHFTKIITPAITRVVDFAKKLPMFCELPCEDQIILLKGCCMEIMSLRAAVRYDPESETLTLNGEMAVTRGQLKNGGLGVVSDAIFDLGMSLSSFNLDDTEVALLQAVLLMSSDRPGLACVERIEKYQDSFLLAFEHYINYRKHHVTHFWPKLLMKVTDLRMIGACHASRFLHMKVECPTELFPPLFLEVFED

[4] = molecular target: T2, Thyroid hormone receptor alpha (Homo sapiens, UniProt P10827); experiment: Displacement of [125I]-Triiodothyronine from human recombinant TRalpha1 ligand binding domain after 2 to 3 hrs by beta counting
T2 sequence (P10827 whole entry): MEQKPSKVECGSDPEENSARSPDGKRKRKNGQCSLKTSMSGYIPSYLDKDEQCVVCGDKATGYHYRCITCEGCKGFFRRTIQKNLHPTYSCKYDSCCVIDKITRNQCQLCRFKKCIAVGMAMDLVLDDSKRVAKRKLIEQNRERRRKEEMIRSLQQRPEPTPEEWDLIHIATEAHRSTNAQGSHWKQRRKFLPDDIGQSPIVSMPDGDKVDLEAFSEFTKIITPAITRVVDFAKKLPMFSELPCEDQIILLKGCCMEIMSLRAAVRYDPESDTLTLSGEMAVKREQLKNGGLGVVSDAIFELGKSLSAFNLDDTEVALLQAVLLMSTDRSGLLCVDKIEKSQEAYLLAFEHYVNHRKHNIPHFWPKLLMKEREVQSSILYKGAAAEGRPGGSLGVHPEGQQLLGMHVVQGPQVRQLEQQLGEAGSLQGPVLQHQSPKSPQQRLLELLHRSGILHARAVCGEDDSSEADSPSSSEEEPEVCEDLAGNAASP

[5] = molecular target: T1, Thyroid hormone receptor beta; experiment: Agonist activity at human recombinant TRbeta1 transfected in human HepG2 cells after 8 to 10 hrs by alkaline phosphatase reporter gene assay; assay type: cell-based
[6] = molecular target: T1, Thyroid hormone receptor beta; experiment: Agonist activity at human recombinant TRbeta1 transfected in CV-1 cells after 8 to 10 hrs by alkaline phosphatase reporter gene assay; assay type: cell-based
[7] = system: Rattus norvegicus; experiment: Toxicity in cholesterol-fed Sprague-Dawley rat assessed as TSH level at 50 ug/kg/day, po qd for 1 week measured 3 to 6 hrs post last dose (reference value: 62 +/- 7 ng/dl); assay type: organism-based; conditions: in vivo, 0.05 mg/kg
[8] = system: Rattus norvegicus; experiment: Reduction in plasma triglyceride level in cholesterol-fed Sprague-Dawley rat at 50 ug/kg/day, po qd for 1 week measured 3 to 6 hrs post last dose (reference value: 62 +/- 25 mg/dl); assay type: functional
[9] = system: Rattus norvegicus; experiment: Toxicity in cholesterol-fed Sprague-Dawley rat assessed as total T4 level at 50 ug/kg/day, po qd for 1 week measured 3 to 6 hrs post last dose (reference value: 3.8 +/- 0.9 ug/dl); assay type: organism-based; conditions: in vivo, 0.05 mg/kg
[10] = system: Rattus norvegicus; experiment: Reduction in plasma total cholesterol in cholesterol-fed Sprague-Dawley rat at 50 ug/kg/day, po qd for 1 week measured 3 to 6 hrs post last dose (reference value: 190 +/- 49 mg/dl); assay type: functional
[11] = system: Rattus norvegicus; experiment: Reduction in plasma LDL-cholesterol in cholesterol-fed Sprague-Dawley rat at 50 ug/kg/day, po qd for 1 week measured 3 to 6 hrs post last dose (reference value: 51 +/- 15 mg/dl); assay type: functional
[12] = system: Rattus norvegicus; experiment: Toxicity in cholesterol-fed Sprague-Dawley rat assessed as heart weight at 50 ug/kg/day, po qd for 1 week measured 3 to 6 hrs post last dose (reference value: 1.14 +/- 0.12 g); assay type: organism-based; conditions: in vivo, 0.05 mg/kg
[13] = system: Rattus norvegicus; experiment: Toxicity in cholesterol-fed Sprague-Dawley rat assessed as heart rate at 50 ug/kg/day, po qd for 1 week measured 3 to 6 hrs post last dose (reference value: 383.0 +/- 26.7 bpm); assay type: organism-based; conditions: in vivo, 0.05 mg/kg
[14] = system: Rattus norvegicus; experiment: Reduction in plasma HDL-cholesterol in cholesterol-fed Sprague-Dawley rat at 50 ug/kg/day, po qd for 1 week measured 3 to 6 hrs post last dose (reference value: 22 +/- 6 mg/dl); assay type: functional
[15] = system: Rattus norvegicus; experiment: Reduction in plasma free cholesterol in cholesterol-fed Sprague-Dawley rat at 50 ug/kg/day, po qd for 1 week measured 3 to 6 hrs post last dose (reference value: 36 +/- 9 mg/dl); assay type: functional
[16] = system: Rattus norvegicus; experiment: Toxicity in cholesterol-fed Sprague-Dawley rat assessed as TSH level at 50 ug/kg/day, po qd for 1 week measured 3 to 6 hrs post last dose (reference value: 3.0 +/- 1.0 uIU/ml); assay type: organism-based; conditions: in vivo, 0.05 mg/kg
[17] = molecular target: T2, Thyroid hormone receptor alpha; experiment: Agonist activity at human recombinant TRalpha1 transfected in CV-1 cells after 8 to 10 hrs by alkaline phosphatase reporter gene assay; assay type: cell-based
[18] = organism: Homo sapiens; experiment: Reduction in LDL-cholesterol in healthy human at 100 ug qd for 2 weeks; assay type: functional; parameters: scale not given: the % may be the effect or the level left
[19] = organism: Homo sapiens; experiment: Reduction in triglyceride level in coronary heart disease patient with hyperlipidemia relative to placebo-control; assay type: functional; parameters: scale not given: the % may be the effect or the level left
[20] = organism: Homo sapiens; experiment: Reduction in cholesterol level in coronary heart disease patient with hyperlipidemia relative to placebo-control; assay type: functional; parameters: scale not given: the % may be the effect or the level left

SMILES: CC(C)c1cc(Cn2ccc3c(NC(=O)C(=O)O)cccc32)ccc1O
Ratio EC50 [1]: 2.7
Ratio EC50 [2]: 2.2
EC50 [5]: 550 nM
EC50 [6]: 1900 nM

SMILES: N[C@@H](Cc1cc(I)c(Oc2ccc(O)c(I)c2)c(I)c1)C(=O)O [LIOTHYRONINE]
Activity [7]: 31 ng/dL
Activity [8]: 61 mg/dL
Activity [9]: 0.9 µg/dL
Activity [10]: 123 mg/dL
Activity [11]: 28 mg/dL
Activity [12]: 1.25 g
Activity [13]: 430 bpm
Activity [14]: 22 mg/dL
Activity [15]: 22 mg/dL
Activity [16]: 0.1 uIU/ml

SMILES: Cc1cc(OCC(=O)O)cc(C)c1Cc1ccc(O)c(C(C)C)c1 [SOBETIROME]
Activity [18]: 41%

SMILES: N[C@H](Cc1cc(I)c(Oc2cc(I)c(O)c(I)c2)c(I)c1)C(=O)[O-].O.[Na+] [DEXTROTHYROXINE SODIUM]
Activity [19]: 15%
Activity [20]: 12%

Further lines, with some results ahead:

IC50 [3]: 54 nM
IC50 [4]: 190 nM
EC50 [5]: 190 nM
EC50 [6]: 500 nM
SMILES: Cc1ccc(NC(=O)C(=O)O)c2ccn(Cc3ccc(O)c(C(C)C)c3)c12
Ratio EC50 [1]: 1.5
Ratio EC50 [2]: 2.5

EC50 [6]: 150 nM
EC50 [17]: 450 nM
SMILES: Cc1c(CC(=O)O)c2ccccc2n1Cc1ccc(O)c(C(C)C)c1
Ratio EC50 [1]: 3

IC50 [3]: 430 nM
IC50 [4]: 8200 nM
SMILES: Cc1c(CC(=O)NCC(=O)O)c2ccccc2n1Cc1ccc(O)c(C(C)C)c1
